Results reported in article PMC9828441 (Acta Biochimica et Biophysica Sinica, 2022).

Tested on: PC9 cells
Assay: Cell cycle by PI staining flow cytometry
Format: cell-based, human
Conditions: PC9, 24 h
In short: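 Cells in RPMI 1640 with 10% FBS (37°C, 5% CO2) were seeded in 6-well plates at 20–25% confluence and exposed to graded test compound or a reference EGFR inhibitor for 24 h. They were then fixed in 70% ethanol for 24 h at 4°C, washed twice in PBS, treated with RNase A at 37°C for 30 min and stained with PI (50 μg/mL) for 10 min. DNA content was read by flow cytometry.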

COc1cc2ncnc(Nc3ccc(F)c(Cl)c3)c2cc1OCCCN1CCOCC1 [gefitinib] was tested, and the cell cycle arrest was “arrested only PC9 (EGFR L858R+) cells at G0/G1 phase”.
